Assay results: the EternaBench riboswitch data

System: MS2 coat protein
Test: apparent Kd, MS2 coat protein; higher = weaker binding; RNA-MaP array; theophylline 2 mM where present
Procedure, shortened: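 Green signal from SNAP-549-labelled MS2 coat protein was normalised to red-channel RNA signal and to the median Fmax of control clusters. The protein was titrated from 0.7 or 1.5 nM, doubling to 3 µM, without and then with constant ligand, over designs transcribed by stalled E. coli RNA polymerase on Illumina sequencing-chip clusters, in 100 mM Tris-HCl pH 7.5, 80 mM KCl, 4 mM MgCl2, BSA, DTT, yeast tRNA and Tween-20. The apparent Kd is the median of filtered per-cluster binding-curve fits.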

[1] = designed as: OFF switch for theophylline, no ligand
[2] = ligand present: theophylline, designed as: OFF switch for theophylline
[3] = designed as: ON switch for theophylline, no ligand
[4] = ligand present: theophylline, designed as: ON switch for theophylline

Sequence	apparent Kd [1]	apparent Kd [2]	apparent Kd [3]	apparent Kd [4]
AUGGCGUUGGUGUAGCUGUGAAAUGGCGAUACCAGCGUGGAAACACGCCCUUGGCAGCGCCAAAACAUGAGGAUCACCCAUGUUA	20.1 nM	96.6 nM		
CAAACAUGAGGAUCACCCAUGUAAUCAGAUACCAGUGACGAAAGUCACCCUUGGCAGCUGAUUACUUUAGUUCUAAGGUGUUUGA	92.6 nM	56.6 nM		
AUGGUAGGACAGCACAUAUAAGCUUGUGAUACCAGCUAGAAAACUAGCCCUUGGCAGCACAUUACAUGAGGAUCACCCAUGUCCC	51 nM	75.7 nM		
GUUAUGGACCUGGAUACCAGCUGGUACAAGGGCGGUCUACAUGAGGAUCACCCAUGUGUCAGCCCUUGGCAGCCAGCAACCGGCA	9.28 nM	11.8 nM		
AAUAACAUGAGGAUCACCCAUGUAAAAGAUACCAGAGUGAUGAUCCUCCCUUGGCAGCUUAAAACGCUAUUGAUUACAAUAGCGA			54.9 nM	119 nM
GAGGGUGGGUCUCUAAUCCGUUUGACGGAUACCAGCGAGAGAUAUCGCCCUUGGCAGCCGACGACAUGAGGAUCACCCAUGUAAA	15.6 nM	101 nM		
UGAGAUCCUCAUGAUACCAGUGUACUACAUGAGGAUCACCCAUGUAGCAACAUCUGUAGACACCCUUGGCAGCAUGAGACCACGU			18.3 nM	23.7 nM
UGUAACAUGAGGAUCACCCAUGUGCACGAUACCAGCUUCGAAAGAGGCCCUUGGCAGCGUAUGCGUAAGCUGUAUAAUAUAUAUC			11.4 nM	13.6 nM
AGCGCAGGUCCUGAUACCAGUGACAUGAGGAUCACCCAUGUCCGAUGGGCCUGCCUCUGACACCCUUGGCAGCAGGGCUUGUGCU	23.7 nM	29.8 nM		
AUAAGGUAUCUGCUAUCCUCAUGAGCAGAUACCAGCUAGGAAACUAGCCCUUGGCAGCUGCAACAUGAGGAUCACCCAUGUAAUA	409 nM	92.3 nM		
AUAACAUGAGGAUCACCCAUGUAAGCAGAUACCAGCUAGGAAACUAGCCCUUGGCAGCUGCAUAGUGAUCCAUAUAUCUGCUAAU	53.6 nM	42.8 nM		
UAAAACAUGAGGAUCACCCAUGUAUUUGAUACCAGAGUGAUGAUCCUCCCUUGGCAGCAAAUAACGCAUUGAUUACAAUGCGAAA			42.8 nM	143 nM
CUCCGAGGCUAUACUAUCCGCCUCUGUGAUACCAGAAUACCUAUAUUCCCUUGGCAGCAUCACAUGAGGAUCACCCAUGUGCCAU				15.1 nM
AACAGGGCUCGCACGAAGCCCUAAGGUGAUACCAGCACAUGUAAGUGCCCUUGGCAGCACGGUACAUGAGGAUCACCCAUGUAGA			64.3 nM	255 nM
GUGUUUGUGUGAGAUACCAGUGAGGCCACAUGAGGAUCACCCAUGUCCCUCACUCCGGCCCACCCUUGGCAGCUCUUAUAGUAGU	9.39 nM	38.4 nM		
AUAAUGGGUAUCGGAUUAUCAUGAUAUGAUACCAGAUACUUAGAUAUCCCUUGGCAGCAUGAGGACAUGAGGAUCACCCAUGUAU	35 nM	61.8 nM		
UACAUGAGGAUCACCCAUGUAUGAAUGGAUACCAGAUAAAAUAAGGUCCCUUGGCAGCUAGUGAAUCGAGGGUGGGUAUCAUGUU	10.5 nM	11.2 nM		
CGUACAUGAGGAUCACCCAUGUAGAGUGAUACCAGUCUACCUAGUGACCCUUGGCAGCACAUCGAUGGCAUCGGUGAUGCCGUUU			87.3 nM	83.3 nM
AAUCUGUCGGGUGAUACCAGCCUCGGCACGUCUCGUGCCGAACAUGAGGAUCACCCAUGUGGCCCUUGGCAGCACAUGACAAAUC			258 nM	88.6 nM
AAUAUAAGUGUAAUUAUAUUUAUAUCUGAUACCAGACUCUCAUGUGUCCCUUGGCAGCAGUUACAUGAGGAUCACCCAUGUAUUA			76 nM	21.6 nM
AGCGACAUGCGUGAUACCAGCUACAUGAGGAUCACCCAUGUCAGUAGGAAACUGCUGUGUAGCCCUUGGCAGCACAGUGCAUGUC	34.9 nM	38.6 nM		
UCGCUCGCAGAAAUGCGAGCGAGUUGCGAUACCAGCCCGGAAACGGGCCCUUGGCAGCGCACAUGAGGAUCACCCAUGUCAUGUU	17.4 nM	23.8 nM		
UCGCAUUGCUCAGAUACCAGACAUGAGGAUCACCCAUGUACCAAGGUAACCGAAAGGCAUGUCCCUUGGCAGCUGAGCAAUGCGU	12.1 nM	225 nM		
AUGUCAUUGGUGCAGCUGUUAAAUGGCGAUACCAGCGUGGAAACACGCCCUUGGCAGCGCCAAAACAUGAGGAUCACCCAUGUUA	28 nM	83 nM		
AAUAAGCAGCUGCAAGGUGAUCCUGCAGAUACCAGCUAGGAAACUAGCCCUUGGCAGCUGCAACAUGAGGAUCACCCAUGUAAUA	34.8 nM	85.3 nM		
CAUGUUGUUGAAGAUACCAGAUUCUGAACGUUCACAUGAGGAUCACCCAUGUAAGUCCGAGUCCCUUGGCAGCUUAUACAGGUGG			53 nM	14.7 nM
AGACAUGAGGAUCACCCAUGUAGUACGGAUACCAGAUCCAGAUGCGUCCCUUGGCAGCUGUAGUACAGCGUUACAUCGCUCAUAG	37.9 nM	70.7 nM		

Sequence	apparent Kd [1]	apparent Kd [2]	apparent Kd [3]	apparent Kd [4]
ACAUGAGGAUCACCCAUGUUCCUCUUUGAUACCAGUGAGUUGUUUCGCCCUUGGCAGCGAGUGUUUGUUUUUUUGUUUUGUUUGG	215 nM	288 nM		
GUAUGGAAACAUACUAUGGUAUCGUGAGAUACCAGUACAGAAAUGUACCCUUGGCAGCUCGCGCAUACAUGAGGAUCACCCAUGU	18.1 nM	25.7 nM		
ACGACGCAUACAGAUACCAGUAGCCGAGAAACAUGAGGAUCACCCAUGUCGAGCGACAACUGCCCUUGGCAGCUGUAUGCGUCAG			8.49 nM	8.34 nM
ACGACGCAUAGUGAUACCAGUACAACAUGAGGAUCACCCAUGUCACAUAUGUUGUAAUAGUGCCCUUGGCAGCACUAUGCGUCAG			155 nM	17.6 nM
CGGUUUGUGAUGGAUACCAGCAGAGAGAAUGUUUAUCCUGACAUGAGGAUCACCCAUGUGUGCCCUUGGCAGCUGUUGUGGGCUG	60 nM	69 nM		
UUUACAUGAGGAUCACCCAUGUGCCAUGAUACCAGACAUGAAAAUGUCCCUUGGCAGCAUGAAAGAUCCACGUCGGAAACGACGG			176 nM	308 nM
GAUGAACUAUUUGAUACCAGACUACAUGAGGAUCACCCAUGUGUGUUUAUACUUCAGUCAGUCCCUUGGCAGCAAAUAGUUUAUC	147 nM	306 nM		
ACAUGAACAUGAGGAUCACCCAUGUAUGAUACCAGAAAAGAAGAGUUCCCUUGGCAGCGUACAACACAUGAGGAUCACCCAUGUG			24.1 nM	24.3 nM
UUUUUUAUCAUGGCGUAUCGGAAAACCGAUACCAGUACAGAAAUGUACCCUUGGCAGCGGCGUUUUACAUGAGGAUCACCCAUGU	14.5 nM	69.2 nM		
UGGUACAUGAGGAUCACCCAUGUUCCAGAUACCAGACUCCCGGUGGUCCCUUGGCAGCUGGUGGUACAUGAGGAUCACCCAUGUG	30.4 nM	49.9 nM		
GCUGUAAGUGCAGAUACCAGCGUGUUAUAUUUCUAAUGACAUGAGGAUCACCCAUGUAAAUGCCCUUGGCAGCUGCACUUACAGC			16.1 nM	16.9 nM
UAAAACAUGAGGAUCACCCAUGUAAUUGAUACCAGAGUGAUGAUCCUCCCUUGGCAGCAAAUAACGCAUUGAUUACAAUGCGAAA			42.7 nM	215 nM
AGCGCUGUGCAUGAUACCAGCUACAUGAGGAUCACCCAUGUGCGUCAGAAAUGACUGUGUAGCCCUUGGCAGCAUAAAGCAUGUA	19 nM	58.8 nM		
AUUAAUAGUUGUGAUACCAGACGAACAUGAGGAUCACCCAUGUAACUUUUAGGUGUUGUAGUCCCUUGGCAGCACUAUUUAGUUA			42.7 nM	35.3 nM
UUCAGUACAACAGAUACCAGACAGUACUCUAAAUUGCAACAUGAGGAUCACCCAUGUAUAGUCCCUUGGCAGCUGUAAUGGGUGA			114 nM	174 nM
AUUUUUCUAUCAGAUACCAGACAAUUUUAGACAUGAGGAUCACCCAUGUAUAGGGUGUUCGUCCCUUGGCAGCUGUUAAGUUUAA			190 nM	205 nM
AAGAAGUUUUGAUUUUUAUGAAGUAGUGAUACCAGUCAAGAAAGAGACCCUUGGCAGCGCAACAUGAGGAUCACCCAUGUAAGAA	25.4 nM	27.2 nM		
AACCGAGGCUAUCCUCUAAGAAUAUGUGAUACCAGAAUAAUUUUAUUCCCUUGGCAGCAUGACAUGAGGAUCACCCAUGUGUCUU			134 nM	134 nM
UUUGAUAGAACAGAUACCAGCGUGUUAUAAAACAUGAGGAUCACCCAUGUAGUGAUCAAGCGCCCUUGGCAGCUGGUUUGUUAGG			135 nM	182 nM
GGGCCUGUAAGCAGACCCACAGCGGGUGAUACCAGCAAUAAAACUUGCCCUUGGCAGCACACAGCUACAUGAGGAUCACCCAUGU			43.2 nM	83.2 nM
UUUUUUAACAUGGCGUAUCGGAAAACCGAUACCAGUACAGAAAUGUACCCUUGGCAGCGGCGUUUUACAUGAGGAUCACCCAUGU	29.4 nM	193 nM		
AGCGAUAUGCAUGAUACCAGCUACAUGAGGAUCACCCAUGUGCGUCAGUAAUGACUGUGUAGCCCUUGGCAGCAUAGAGCAUGUA	37.6 nM	70.4 nM		
UCCACAUGAGGAUCACCCAUGUAAUCAGAUACCAGUGACGAAAGUCACCCUUGGCAGCUGAUUACUUUAGUUCGAGGGUGUUUGA	102 nM	202 nM		
UACAUGAGGAUCACCCAUGUAUAGAGGGAUACCAGUGUCAGUGAGCACCCUUGGCAGCCCGCGAACAAUGGGUGCGCUAAAUAGU	30.4 nM	56.9 nM		
AGACAUGAGGAUCACCCAUGUAGUAUGGAUACCAGAUCCAGAUUUAUCCCUUGGCAGCUGUGGUACAGCGAUGGAUCGCUCCUAG	23.4 nM	27.8 nM		
AGCGGAACGGAAGGGUCCCAAAAUUGUGAUACCAGCCUUGAAUCCGGCCCUUGGCAGCACAUGAGGAUCACCCAUGUACUGCGAU	12.9 nM	39.4 nM		
